Test results taken from ChEMBL document CHEMBL1145648, “Antibacterial activity in serum of the 3,5-diamino-piperidine translation inhibitors” (Bioorg Med Chem Lett, 2008).
Converted amounts (≈) assume the structure as drawn.

Experiments:
Assay type in all cases: functional
Escherichia coli [1] = test: Inhibition of transcription-translation activity in Escherichia coli
Summary of the method: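 Coupled in vitro transcription–translation using E. coli extracts; IC50 in µM.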

Escherichia coli [2] = test: Antibacterial activity against Escherichia coli ATCC 25922 by microdilution method
Summary of the method: (§1)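 MIC (µg/ml) by broth microdilution in Mueller Hinton medium per NCCLS guidance; E. coli ATCC 25922 and P. aeruginosa ATCC 27853.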

Pseudomonas aeruginosa [3] = test: Antibacterial activity against Pseudomonas aeruginosa ATCC 27853 by microdilution method; summary of the method: as §1
Pseudomonas aeruginosa [4] = test: Antibacterial activity against Pseudomonas aeruginosa by agar dilution method
Summary of the method: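 Agar dilution susceptibility testing on Mueller Hinton agar, performed by Fujisawa Pharmaceuticals; MIC50/80/90 denote concentration inhibiting that percent of isolates.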

Escherichia coli [5] = test: Antibacterial activity against Escherichia coli ATCC 25922 by microdilution method in presence of serum
Summary of the method: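 Broth microdilution in MH medium per NCCLS, run with and without 50% mouse serum; MIC (µg/ml) in serum reported as fold shift relative to serum-free MIC; strains E. coli ATCC 25922 and P. aeruginosa ATCC 27853.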

Row | Structure (SMILES) | IC50 (Escherichia coli [1]) [µM] | MIC (Escherichia coli [2]) [µg/mL] | MIC (Pseudomonas aeruginosa [3]) [µg/mL] | MIC50 (Pseudomonas aeruginosa [4]) [µg/mL] | MIC80 (Pseudomonas aeruginosa [4]) [µg/mL] | MIC90 (Pseudomonas aeruginosa [4]) [µg/mL] | Fold change (Escherichia coli [5])
1 | Cl.N[C@@H]1C[C@H](N)CN(c2nc(N3C[C@H](N)C[C@H](N)C3)c3[nH]c(Nc4ccc(NC(=O)c5ccc6cccnc6c5O)cc4)nc3n2)C1 | 0.4 | 8 | 16 | – | – | – | –
2 | Cl.N[C@@H]1C[C@H](N)CN(c2cc(Nc3ccc(NC(=O)c4cnc5ccccc5c4O)cc3)cc(N3C[C@H](N)C[C@H](N)C3)n2)C1 | 2.2 | ≥ 64 | ≤ 0.5 | – | – | – | –
3 | Cl.N[C@@H]1C[C@H](N)CN(c2nc(Nc3ccc(NC(=O)c4cc(Cl)ccc4O)c(O)c3)nc(N3C[C@H](N)C[C@H](N)C3)n2)C1 | 9 | 4 | 1 | – | – | – | –
4 | Cl.N[C@@H]1C[C@H](N)CN(c2nc(N3C[C@H](N)C[C@H](N)C3)c(Cl)c(Nc3ccc(NC(=O)c4ccc5ccccc5c4O)cc3)c2Cl)C1 | 14 | 2 | 1 | – | – | – | –
5 | CCn1cc(C(=O)Nc2ccc(Nc3nc(N4C[C@H](N)C[C@H](N)C4)nc(N4C[C@H](N)C[C@H](N)C4)n3)cc2)c(=O)c2cnc(N3CCNCC3)nc21.Cl | 0.9 | 32 | 1 | – | – | – | –
6 | CCn1cc(C(=O)Nc2ccc(Nc3nc(N4C[C@H](N)C[C@H](N)C4)nc(N4C[C@H](N)C[C@H](N)C4)n3)cc2)c(=O)c2cc(F)c(N3CCNCC3)cc21.Cl | 2 | ≤ 0.5 | 1 | – | – | – | –
7 | Cl.N[C@@H]1C[C@H](N)CN(c2nc(Nc3ccc(NC(=O)c4cn(C5CC5)c5cc(N6CCNCC6)c(F)cc5c4=O)cc3)nc(N3C[C@H](N)C[C@H](N)C3)n2)C1 | 0.4 | 64 | 2 | – | – | – | –
8 | CCN1CCN(c2cc3c(cc2F)c(=O)c(C(=O)Nc2ccc(Nc4nc(N5C[C@H](N)C[C@H](N)C5)nc(N5C[C@H](N)C[C@H](N)C5)n4)cc2)cn3C2CC2)CC1.Cl | 1.3 | ≤ 0.5 | 2 | – | – | – | –
9 | Cl.N[C@@H]1C[C@H](N)CN(c2nc3nc(Nc4ccc(NC(=O)c5ccc6ccccc6c5O)cc4)nc(N4C[C@H](N)C[C@H](N)C4)c3[nH]2)C1 | 18 | 1 | 2 | – | – | – | –
10 | Cl.N[C@@H]1C[C@H](N)CN(c2nc(Nc3ccc(NC(=O)c4ccc5cccnc5c4O)cc3)nc(N3C[C@H](N)C[C@H](N)C3)n2)C1 | – | 4 | 2 | – | – | – | –
11 | Cl.N[C@@H]1C[C@H](N)CN(c2nc(Nc3ccc(NC(=O)c4ccc5ccccc5c4)cc3)nc(N3C[C@H](N)C[C@H](N)C3)n2)C1 | 24 | 1 | ≤ 0.5 | – | – | – | –
12 | Cl.N[C@@H]1C[C@H](N)CN(c2cc(Nc3ccc(NC(=O)c4ccc5ccccc5c4O)cc3)nc(N3C[C@H](N)C[C@H](N)C3)n2)C1 | 18 | ≤ 0.5 | 8 | – | – | – | –
13 | Cl.N[C@@H]1C[C@H](N)CN(c2nc(N3C[C@H](N)C[C@H](N)C3)c3[nH]c(Nc4ccc(NC(=O)c5cnc6ccccc6c5O)cc4)nc3n2)C1 | – | 1 | 1 | – | – | – | –
14 | Cl.N[C@@H]1C[C@H](N)CN(c2nc(N3C[C@H](N)C[C@H](N)C3)c(Cl)c(Nc3ccc(NC(=O)C4=CN(C5CC5)C5C=C(N6CCNCC6)C(F)=CC5C4=O)cc3)c2Cl)C1 (stereo not given in full) | 0.8 | 8 | 8 | – | – | – | –
15 | CC1COc2c(N3CCNCC3)c(F)cc3c(=O)c(C(=O)Nc4ccc(Nc5nc(N6C[C@H](N)C[C@H](N)C6)nc(N6C[C@H](N)C[C@H](N)C6)n5)cc4)cn1c23.Cl (stereo not given in full) | 1 | 16 | 8 | – | – | – | –
16 | Cl.N[C@@H]1C[C@H](N)CN(c2nc(Nc3ccc(NC(=O)c4ccccc4O)c(O)c3)nc(N3C[C@H](N)C[C@H](N)C3)n2)C1 | 11 | 4 | 2 | – | – | – | –
17 | Cl.N[C@@H]1C[C@H](N)CN(c2nc(Nc3ccc(NC(=O)c4cnc5ccccc5c4O)cc3)nc(N3C[C@H](N)C[C@H](N)C3)n2)C1 | 5 | 4 | 1 | – | – | – | –
18 | Cl.N[C@@H]1C[C@H](N)CN(c2nc(Nc3ccc(NC(=O)c4ccc(Cl)cc4)c(O)c3)nc(N3C[C@H](N)C[C@H](N)C3)n2)C1 | – | – | – | 4 | 4 | 8 | –

Row | Structure (SMILES) | IC50 (Escherichia coli [1]) [µM] | MIC (Escherichia coli [2]) [µg/mL] | MIC (Pseudomonas aeruginosa [3]) [µg/mL] | MIC50 (Pseudomonas aeruginosa [4]) [µg/mL] | MIC80 (Pseudomonas aeruginosa [4]) [µg/mL] | MIC90 (Pseudomonas aeruginosa [4]) [µg/mL] | Fold change (Escherichia coli [5])
19 | Cl.N[C@@H]1C[C@H](N)CN(c2nc(Nc3ccc(NC(=O)c4cccnc4O)c(O)c3)nc(N3C[C@H](N)C[C@H](N)C3)n2)C1 | 4 | 8 | ≤ 0.5 | – | – | – | –
20 | Cl.N[C@@H]1C[C@H](N)CN(c2nc(Nc3ccc(NC(=O)c4ncccc4O)c(O)c3)nc(N3C[C@H](N)C[C@H](N)C3)n2)C1 | 10 | 8 | 4 | – | – | – | –
21 | Cl.N[C@@H]1C[C@H](N)CN(c2cc(Nc3ccc(NC(=O)c4ccc5ccccc5c4O)cc3)cc(N3C[C@H](N)C[C@H](N)C3)n2)C1 | 26 | 2 | 1 | – | – | – | –
22 | Cl.N[C@@H]1C[C@H](N)CN(c2nc(Nc3ccc(NC(=O)c4cc(Cl)cnc4O)c(O)c3)nc(N3C[C@H](N)C[C@H](N)C3)n2)C1 | 3 | 4 | ≤ 0.5 | – | – | – | 2
23 | Cl.N[C@@H]1C[C@H](N)CN(c2nc(Nc3ccc(NC(=O)c4cnc5ccccc5c4O)c(Cl)c3)nc(N3C[C@H](N)C[C@H](N)C3)n2)C1 | 24 | 4 | 1 | – | – | – | –
24 | Cl.N[C@@H]1C[C@H](N)CN(c2cc(Nc3ccc(NC(=O)c4ccc5ccccc5c4O)cc3)nc(N3C[C@H](N)C[C@H](N)C3)c2)C1 | 16 | 2 | ≤ 0.5 | – | – | – | –
25 | CCn1cc(C(=O)Nc2ccc(Nc3nc(N4C[C@H](N)C[C@H](N)C4)nc(N4C[C@H](N)C[C@H](N)C4)n3)cc2)c(=O)c2ccc(C)nc21.Cl | 2 | 4 | 2 | – | – | – | –
26 | CCn1cc(C(=O)Nc2ccc(Nc3nc(N4C[C@H](N)C[C@H](N)C4)nc(N4C[C@H](N)C[C@H](N)C4)n3)cc2)c(=O)c2cc3c(cc21)OCO3.Cl | 3 | 1 | 1 | – | – | – | –
27 | Cl.N[C@@H]1C[C@H](N)CN(c2nc(Nc3ccc(NC(=O)c4cnc5ccccc5c4O)c(O)c3)nc(N3C[C@H](N)C[C@H](N)C3)n2)C1 | 5 | 1 | 1 | – | – | – | –
28 | Cl.N[C@@H]1C[C@H](N)CN(c2cc(Nc3ccc(NC(=O)c4ccc5ccccc5c4O)cc3)cc(N3C[C@H](N)C[C@H](N)C3)c2)C1 | 12 | 2 | 2 | – | – | – | –
29 | Cl.N[C@@H]1C[C@H](N)CN(c2nc(Nc3ccc(NC(=O)c4ccc5ccccc5c4O)cc3)nc(N3C[C@H](N)C[C@H](N)C3)n2)C1 | 24 | 1 | ≤ 0.5 | – | – | – | –
30 | NCC[C@H](O)C(=O)N[C@@H]1C[C@H](N)[C@@H](O[C@H]2O[C@H](CN)[C@@H](O)[C@H](O)[C@H]2O)[C@H](O)[C@H]1O[C@H]1O[C@H](CO)[C@@H](O)[C@H](N)[C@H]1O [AMIKACIN] | – | – | – | 4 (≈ 6.83 µM) | 8 (≈ 13.7 µM) | 32 (≈ 54.6 µM) | –
31 | CC(C)(O/N=C(\C(=O)N[C@@H]1C(=O)N2C(C(=O)[O-])=C(C[n+]3ccccc3)CS[C@H]12)c1csc(N)n1)C(=O)O [CEFTAZIDIME] | – | – | – | 2 (≈ 3.66 µM) | 8 (≈ 14.6 µM) | 16 (≈ 29.3 µM) | –
32 | O=C(N[C@H](CO)[C@H](O)c1ccc([N+](=O)[O-])cc1)C(Cl)Cl [CHLORAMPHENICOL] | – | – | – | > 128 | > 128 | > 128 | –
33 | C[C@@H](O)[C@H]1C(=O)N2C(C(=O)O)=C(SCCNC=N)C[C@H]12 [IMIPENEM ANHYDROUS] | – | – | – | 2 (≈ 6.68 µM) | 16 (≈ 53.4 µM) | 16 (≈ 53.4 µM) | –
34 | CCn1cc(C(=O)O)c(=O)c2ccc(C)nc21 [NALIDIXIC ACID] | > 100 | – | – | – | – | – | –
35 | CCN1CCN(C(=O)N[C@@H](C(=O)N[C@@H]2C(=O)N3[C@@H]2SC(C)(C)[C@@H]3C(=O)O)c2ccccc2)C(=O)C1=O [PIPERACILLIN] | – | – | – | 8 (≈ 15.5 µM) | 32 (≈ 61.8 µM) | 64 (≈ 124 µM) | –
36 | CN(C)[C@@H]1C(O)=C(C(N)=O)C(=O)[C@@]2(O)C(O)=C3C(=O)c4c(O)cccc4[C@@](C)(O)[C@H]3C[C@@H]12 [TETRACYCLINE] | – | – | – | 32 (≈ 72 µM) | 64 (≈ 144 µM) | 64 (≈ 144 µM) | –
